High-throughput results: PubChem, several laboratories
The list is not random: actives were taken first. Their share in the collection is about 9.6%.
PTEN del growth: growth suppression of PTEN-null HCT116, primary screen, cell-based, CellTiter-Glo. HCT116 PTEN-null viability, 60 h; hits give low values. viability, % at 10 µM. actives 1.2% (n = 140,000). AID 827, 2007;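 active = viability at or below a set limit, 4 SD under the median of all tested compounds, cut at about 3.7% in these data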;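 also: PTEN knockout HCT116 line with beta catenin targeted HCT116 as companion control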
PMI act hi M6P: human PMI activators, high substrate, primary screen, biochemical, fluorescence intensity, near-saturating mannose 6-phosphate; coupled PMI enzyme assay, resazurin fluorescence, 20 min; hits give high values; 1 = untreated enzyme, 0 = substrate-free blank; activation factor at 20 µM; actives 0.34% (n = 190,000);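 active = activation factor of 2 or more at 20 µM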
Target sequence (P34949 whole entry, looked up): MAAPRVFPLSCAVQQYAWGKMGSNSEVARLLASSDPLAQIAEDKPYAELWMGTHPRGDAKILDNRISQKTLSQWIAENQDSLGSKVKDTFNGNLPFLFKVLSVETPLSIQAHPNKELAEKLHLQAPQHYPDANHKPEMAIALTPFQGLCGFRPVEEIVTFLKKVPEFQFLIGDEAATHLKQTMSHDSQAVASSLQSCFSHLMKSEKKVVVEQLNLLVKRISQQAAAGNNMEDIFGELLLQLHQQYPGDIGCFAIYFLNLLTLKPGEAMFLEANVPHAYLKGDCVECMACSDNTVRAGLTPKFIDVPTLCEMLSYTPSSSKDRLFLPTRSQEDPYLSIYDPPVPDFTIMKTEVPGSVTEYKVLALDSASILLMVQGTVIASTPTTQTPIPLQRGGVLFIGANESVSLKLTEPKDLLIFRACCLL
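test system = human PMI in coupled enzyme assay | medium = HEPES-buffered pH 7.4 with magnesium and detergent | also added = 1.0 mM mannose-6-phosphate substrate with 0.22 mM NADP+ | compound = 20 µM single dose | times = 20 min incubation at room temperature | measured by = resorufin fluorescence (Ex 544/Em 590 nm) from resazurin via diaphorase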
HCT116 bCat-KO: primary screen for growth suppressors in beta-catenin knockout HCT116 cells (colon tumor, human). HCT116 beta-catenin knockout viability, CellTiter-Glo, 60 h; hits give low values. viability, % at 10 µM. actives 1.5% (n = 140,000). AID 818, 2007;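 active = viability at or under a set limit, the compound median less 4 SD, cut at about 6% in these data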;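 also: 0% = Hyamine 1622 control at 20 µM and 100% = untreated cell control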
Lmaj promast: Leishmania major promastigote growth inhibition, primary screen; Leishmania major promastigotes, resazurin fluorescence viability; inhibition, % at 10 µM; actives 9% (n = 200,000); in the data active = inhibition above about 50%;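 also: promastigotes grown with compound for 44 hours at 28 °C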
PMI act: activators of human PMI, primary screen, biochemical, fluorescence intensity, near-Km mannose 6-phosphate; Mannose-6-phosphate isomerase (Homo sapiens), P34949; AID 1214, 2008; activation factor at 20 µM; purified human PMI, coupled resazurin fluorescence, 20 min; hits give high values; 1 = vehicle control, 0 substrate-free wells; actives 0.005% (n = 190,000);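 active = activation factor of 2 or more at 20 µM, relative to plate controls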
Active calls of the source: *; . = no result given.

SMILES	PTEN del growth	PMI act hi M6P	HCT116 bCat-KO	Lmaj promast	PMI act
O=C(Cc1ccc(-n2c(=O)[nH]c3ccsc3c2=O)cc1)N1CCN(c2ccc(Cl)cc2)CC1	91	1	91	70*	0.8
Cc1c(C(=O)Nc2ccc(F)cc2)oc2ccc(S(=O)(=O)N3CC(C)CC(C)C3)cc12 (stereo not given)	9	1	2.1*	30	1
COc1ccc(/C=C/C(=O)c2cc(F)ccc2OC(=O)c2ccc(OC)c(OC)c2)cc1OC	3.3*	1	2.9*	92*	1
N#CC1=C(Nc2ccccc2)SC=C(c2ccccc2)N=C1N1CCOCC1	89	0.9	88	0	0.9
CC(C)N(C(=O)COC(=O)[C@@H]1CC(O)CN1S(=O)(=O)c1ccc(C(C)(C)C)cc1)C(C)C (stereo not given in full)	.	0.8	.	5	0.9
Cc1ccc(C2CC(c3ccc(Cl)cc3)=NNC2=O)cc1 (stereo not given)	90	0.9	97	2	0.8
COc1ccc(Cn2c(-c3ccc(Br)cc3)c[n+]3ccccc23)cc1	19	1.1	18	99*	1
CN(C)CCCNC(=O)/C(=C\c1ccc(-c2ccc(Br)cc2)o1)NC(=O)c1ccccc1	1.8*	1	1.8*	100*	0.9
CC1CCCCN1CCCNC(=O)c1ccc2c(=O)n(CCc3ccccc3)c(=O)[nH]c2c1 (stereo not given)	82	1	76	24	1
CCOC(=O)C(NCc1ccc(F)cc1)(NC(=O)c1ccccc1)C(F)(F)F (stereo not given)	88	1.1	86	11	1.1
O=C(NNC1OC(CO)C(O)C(O)C1O)c1cccnc1 (stereo not given)	.	0.9	.	-6	0.9
COc1ccc2cc(C#N)c(SCC(=O)N3CCCC3)nc2c1	69	0.9	67	55*	1
COc1ccccc1NC(=O)C1=C(C)Nc2nnnn2C1c1cc(Br)ccc1OC (stereo not given)	59	1	44	97*	0.9
NNC(=O)CSc1nc(-c2ccccc2)nc2c1CCCC2	.	0.9	.	-11	0.9
Cc1ccc(NS(=O)(=O)c2cc(C(=O)NCCSc3ccc(C)cc3)ccc2C)cc1	31	0.9	34	100*	0.9
CC(C)CN(CCOc1cccc(N2C(=O)C3=C(CCCC3)C2=O)c1)CC(C)C	88	0.9	89	63*	0.9
COc1cccc(/C=C2\C(=O)N(c3cccc(C)c3)C(=O)c3ccccc32)c1	91	1.1	91	73*	1.2
O=C(Nc1nc(-c2cccs2)c(-c2cccs2)s1)C1CCCC1	58	0.9	60	23	0.9
CCN(CCCNC(=O)CCCOc1cc(=O)n(C)c2ccccc12)Cc1ccccc1	.	0.9	.	86*	0.9
CC1(C)Cc2cccc(OCC(=O)N3CCN(S(=O)(=O)c4ccccc4)CC3)c2O1	100	1	96	-1	1
CCOC(=O)c1ccc(S(=O)(=O)n2c(CN3CCCCC3)nc3ccccc32)cc1	88	0.9	80	52*	0.9
CC(=O)Oc1ccccc1C1=NN(C(=O)/C=C/c2ccccc2)C(c2ccccc2)C1 (stereo not given)	45	1	49	19	0.9
CSc1nc2sc3c(c2c(=O)[nH]1)CCC3	100	1	102	-6	1
Cc1c(-c2ccccc2)oc2c(C(=O)OCC(=O)Nc3ccc(C(N)=O)cc3)cccc2c1=O	105	0.8	101	53*	0.9
CCN(CC)S(=O)(=O)c1cc(NC(=O)C(=O)c2c(-c3ccccc3)cc3ccccn23)ccc1C	56	0.8	51	91*	0.8
SMILES	PTEN del growth	PMI act hi M6P	HCT116 bCat-KO	Lmaj promast	PMI act
COc1ccc(/C=N/NC(=O)c2cc(C34CC5CC(CC(C5)C3)C4)[nH]n2)cc1O	105	0.9	98	90*	0.9
COc1ccc2[nH]c(=O)c(CN(Cc3ccco3)Cc3nnnn3Cc3ccccc3)cc2c1	95	1.1	89	1	1.2
CCOC(=O)C1CCN(S(=O)(=O)c2ccc(C(=O)OC)cc2)CC1	105	1	105	0	1
Cc1ccccc1-c1nc(CN2CCC(C(=O)NCCC3=CCCCC3)CC2)c(C)o1	2.4*	1.1	2.4*	26	1.1
Cc1ccc(S(=O)OCC(=O)Nc2cc(Cl)ccc2N2CCOCC2)cc1 (stereo not given)	.	0.5	.	99*	0.7
Cc1ccc(NC(=O)c2ccc(Nc3c([N+](=O)[O-])cc([N+](=O)[O-])cc3[N+](=O)[O-])cc2)cc1	2.3*	1	4.5*	100*	1.2
CSc1ccccc1NC(=O)CN1CCN(Cc2ccccc2)CC1	.	1	.	-3	1
COc1ccc(C(C(=O)NC2CCCCC2)N(C(=O)CCl)c2ccc(Cl)cc2)cc1 (stereo not given)	1.8*	1.2	1.8*	100*	1.1
Cc1ccsc1C(=O)C1CCCN(Cc2cc(F)ccc2-n2cccn2)C1 (stereo not given)	.	0.9	.	30	0.9
CNc1sc(C(=O)c2ccccc2F)c(N)c1-c1nc2ccccc2s1	82	2*	73	6	1.6
Cc1nn(-c2ccccn2)c2c1C(c1c(F)cccc1Cl)C1=C(N2)c2ccccc2C1=O (stereo not given)	54	1.1	56	33	1.1
COc1cccc(-n2nnnc2S(C)(=O)=O)c1	1.3*	1	12	97*	0.9
COc1ccc(CCC(C)Nc2ccc(F)cc2)cc1 (stereo not given)	97	1	95	-1	1.1
Cc1cc(=O)n2[nH]c(N)c(N=Nc3ccccc3)c2n1	78	0.8	74	5	1
COc1ccc(Br)cc1/C=N/NC(=O)c1cc(Br)ccc1O	.	1.3	.	-8	1.1
O=C(Cn1cc2c(n1)CCCCC2)NC1CCCCCC1	86	1	92	23	1
CCCCC1=NN(C(=O)c2ccco2)C(O)(C(F)(F)F)C1 (stereo not given)	.	0.9	.	3	0.9
COCCn1cnc2c1c(=O)n(CC(=O)Nc1cc(C)on1)c(=O)n2Cc1ccccc1	101	0.9	102	0	0.9
O=C(CCN1CCCCC1)c1ccc2c(c1)OCCO2	98	0.6	91	26	0.6
O=C(Cc1ccc([N+](=O)[O-])cc1)Nc1ccc(O)cc1C(=O)O	101	1.1	99	-5	1.1
CN1c2ccccc2C(C)(C)C12CCCC(=O)N2 (stereo not given)	101	2*	100	-2	1.4
COc1ccc(N(C(=O)Cc2cccs2)C(C(=O)NC2CCCCC2)c2cccn2C)cc1OC (stereo not given)	81	0.8	94	4	1
Nn1c(SCc2ccccn2)nncc1=O	.	1	.	-4	1
COc1cc2ncnc(NCc3ccc(Cl)cc3)c2cc1OC	.	0.9	.	62*	0.8
